# Assays:
# [1] = melting temperature; fluorescence melt of hairpins on a sequencing array, two-state fit, raised by 9.35 °C to match UV melts; conditions: sodium 0.088 M
# Summary of the method: (§1)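 Two-state fits, bootstrapped, provided melting temperature and folding enthalpy from Cy3 fluorescence normalised to pre-quench Cy3 and to control constructs. Library hairpins with annealed Cy3 and quencher oligos were imaged on a sequenced MiSeq flow cell in 50 mM Na-HEPES pH 8.0, 25 mM NaCl, at 2.5 °C intervals up to 60 °C. Four replicates were combined with inverse-variance weighting. A 9.35 °C upward shift was applied to fitted temperatures to match UV melts.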
# [2] = folding enthalpy; higher = less favourable; fluorescence melt of hairpins on a sequencing array, two-state fit; conditions: sodium 0.088 M
# Summary of the method: as §1
Sequence,Tm [1],folding enthalpy [2]
GTCGGACGAAAGTCTGAC (((.(((....))).))),61.5 °C,-40.9 kcal/mol
GCGAACGAAAGTTCCCGC ((((((....)))..))),36.7 °C,-16.3 kcal/mol
GCCATGCGAAAGCATTGC ((.((((....)))).)),54 °C,-21.2 kcal/mol
GATCGAGGCGTCGATC ((((((....)))))),55.1 °C,-40.6 kcal/mol
GCCGCGCGAAAGCTGGGC (((..((....))..))),56.3 °C,-20 kcal/mol
GCCGGGCGAAAGCTAGGC (((..((....))..))),66.6 °C,-34.4 kcal/mol
GATAAAGCGAAAGCTATC (((..(((....)))))),33.1 °C,-14.2 kcal/mol
CGCTCGGAAACGACGGCG ((((((....)))..))),46.6 °C,-22.7 kcal/mol
GATCCATGTCTGGATC ((((((....)))))),50.5 °C,-40.9 kcal/mol
GATCCGTCCTCGGATC ((((((....)))))),58 °C,-48.3 kcal/mol
GAGAGAGGAAACTCTTTC ((.((((....)))).)),29.9 °C,-20.5 kcal/mol
GATCCTGAGCAGGATC ((((((....)))))),52.3 °C,-36.9 kcal/mol
CGATTGCGGAAACGCTCG (((..(((....)))))),33.5 °C,-15.9 kcal/mol
GCGGGTTTCCGC ((((....)))),59.2 °C,-28.2 kcal/mol
GGTGGCACGAAAGTGACC (((..(((....)))))),45.6 °C,-15.5 kcal/mol
GACTTTCCGAAAGGAGTC (((..(((....)))))),29.6 °C,-13 kcal/mol
GAAGGCGAAAGCCGCTTC ((((((....)))..))),56.2 °C,-13.6 kcal/mol
GCGGTTGGAAACAGCTGC ((.(.((....)).).)),52.3 °C,-25.9 kcal/mol
GAAAGTGGAAACATTTTC ((((.((....)).)))),32.1 °C,-27.4 kcal/mol
GTCCCTGGAAACAGAGAC (((.(((....))).))),36.3 °C,-28.4 kcal/mol
GATCTAATCTAGATC ((((((...)))))),38.8 °C,-28.2 kcal/mol
GTGGGCGGAAACGCCTAC ((.((((....)))).)),56.5 °C,-16.3 kcal/mol
GCCTATCCGAAAGGAGGC (((..(((....)))))),47.3 °C,-20.7 kcal/mol

Sequence,Tm [1],folding enthalpy [2]
GATCTGTCCCCAGATC ((((((....)))))),47.9 °C,-37.5 kcal/mol
GCATGAGGAAACCCATGC (((((.(....).))))),48.6 °C,-36.8 kcal/mol
GGGGTCTCGAAAGAGCCC (((..(((....)))))),58.9 °C,-28.6 kcal/mol
GCCTCAGGAAACTAAGGC ((((.((....)).)))),37.6 °C,-27.7 kcal/mol
GATTGTGAAAACAATC ((((((....)))))),51.4 °C,-35.9 kcal/mol
GCACGCGGAAACGCGCAC (..((((....))))..),31.1 °C,-7.82 kcal/mol
GATCAACTTTTGATC ((((((...)))))),43.2 °C,-30.7 kcal/mol
CGATCGGAAACGAATCG ((((((....))).))),46 °C,-34.7 kcal/mol
GCGTTGCGAAAGCATCGC (((.(((....))).))),61.3 °C,-55.8 kcal/mol
GATAACCCGAAAGGGATC (((..(((....)))))),28.9 °C,-17.8 kcal/mol
CGGACGGAAACGTGCCG ((((((....))).))),48.4 °C,-18.7 kcal/mol
GCTCCTGAAAAGGAGC ((((((....)))))),68.5 °C,-42.6 kcal/mol
GCACCACGAAAGTGTGC (((.(((....)))))),58.6 °C,-34.6 kcal/mol
GCGTGCGGAAACGCATGC ((.((((....)))).)),67.4 °C,-31 kcal/mol
GCTCCTCCGAAAGGAAGC (((..(((....)))))),34.2 °C,-15.9 kcal/mol
GCAGGCGCGAAAGCGTGC (((..(((....)))))),49.4 °C,-13.3 kcal/mol
GATCCGTCTCCGGATC ((((((....)))))),58.4 °C,-39.8 kcal/mol
GATCGGCAACCGATC ((((((...)))))),54.6 °C,-36.7 kcal/mol
GAGGCAGGAAACTGCTTC ((.((((....)))).)),47.7 °C,-18 kcal/mol
GCTTACGAAAGTACTAGC ((((((....)))..))),31.8 °C,-13.6 kcal/mol
GCGGAAGGAAACTTCTGC ((.((((....)))).)),51.4 °C,-44.6 kcal/mol
GATCTAGTTTAGATC ((((((...)))))),40.7 °C,-30.3 kcal/mol
GTTCCAGGAAACTGGAGC (.(((((....))))).),47.2 °C,-19.6 kcal/mol

Sequence,Tm [1],folding enthalpy [2]
GTGCAGCGAAAGCTACAC (((.(((....))).))),54.1 °C,-31 kcal/mol
GGTGCCGAAAGGCTTACC ((((((....)))..))),44.1 °C,-13.7 kcal/mol
GCATGGCGAAAGCGACGC ((.(.((....)).).)),38.3 °C,-12.7 kcal/mol
GGTATCGCGAAAGCGACC (((..(((....)))))),31.7 °C,-9.09 kcal/mol
GTATCCGGAAACGGATAC (((((((....))))))),63.7 °C,-36.6 kcal/mol
GCTAAGAAATTAGC (((((....))))),39.5 °C,-16.8 kcal/mol
GGGTGTGGAAACACGCTC (.(.(((....))).).),56.7 °C,-17.8 kcal/mol
GATACGCGAAAGCGAATC (((.(((....))).))),49.4 °C,-21.6 kcal/mol
GCGTCGCGAAAGCGTTGC ((..(((....)))..)),48.6 °C,-17.9 kcal/mol
GATCACTCTCGTGATC ((((((....)))))),55.7 °C,-41.8 kcal/mol
GTGTAGGGAAACCCACAC ((((.((....)).)))),45.8 °C,-24.5 kcal/mol
GGGGATGGAAACGTCCTC (.(((.(....).))).),36.1 °C,-27 kcal/mol
GATCGACTGCTCGATC ((((((....)))))),50.9 °C,-43.4 kcal/mol
GCAGGGCGAAAGCGCCGC ((.(.((....)).).)),52.6 °C,-15.7 kcal/mol
GATCTTTTGAAGATC ((((((...)))))),43.6 °C,-27.8 kcal/mol
GAGAGCGGAAACGCTTTC ((.((((....)))).)),46.4 °C,-17.3 kcal/mol
GCAATCCGAAAGGATGC (((.(((....)))))),56.4 °C,-26 kcal/mol
GAATAAGAAATTATTC ((((((....)))))),31.9 °C,-10.4 kcal/mol
GATCGGGTTGCCGATC ((((((....)))))),57.7 °C,-31.1 kcal/mol
GTTTTGCGAAAGCACAAC (((.(((....))).))),44.2 °C,-28.1 kcal/mol
GATCTGTCCGCAGATC ((((((....)))))),52.9 °C,-43.6 kcal/mol
GAGCCACGAAAGTGCTC (((.(((....)))))),54.2 °C,-19.9 kcal/mol
GCCAGGCGAAAGCCCCGC ((..(((....)))..)),28.1 °C,-11.6 kcal/mol

Sequence,Tm [1],folding enthalpy [2]
GTCGCGCGAAAGCGAGAC (((.(((....))).))),68.2 °C,-25.4 kcal/mol
GATTACGCGAAAGCGATC (((..(((....)))))),21.4 °C,-6.5 kcal/mol
GCTATAACGAAAGTTAGC (((..(((....)))))),37.5 °C,-19.8 kcal/mol
GGGTCGTCGAAAGACCCC (((..(((....)))))),52.6 °C,-21.6 kcal/mol
GGTAATGGAAACGTTACC (((((.(....).))))),45 °C,-40.4 kcal/mol
GACAATACGAAAGTAGTC (((..(((....)))))),30.3 °C,-16.4 kcal/mol
GTAAGCGAAAGCTACTAC ((((((....)))..))),47.5 °C,-14.1 kcal/mol
GCCGTGGGAAACCATGGC (((.(((....))).))),59.4 °C,-43.5 kcal/mol
GGACAGGCGAAAGCCTCC (((..(((....)))))),31.1 °C,-9.93 kcal/mol
GCTCGAGGAAACTTGGGC ((.(.((....)).).)),37.4 °C,-19.4 kcal/mol
GGGGACGAAAGTCTTCCC ((((((....)))..))),39.3 °C,-17.8 kcal/mol
CGCTCGGAAACGAAAGCG ((((((....)))..))),47.2 °C,-27.8 kcal/mol
GTGGCTGCGAAAGCACAC (((..(((....)))))),47.8 °C,-11.5 kcal/mol
GACGAAGAAATTCGTC ((((((....)))))),53.8 °C,-34.1 kcal/mol
GTCAAGGGAAACTTTGAC (((((.(....).))))),40.3 °C,-26.4 kcal/mol
GGGCACGAAAGTGTCCCC ((((((....)))..))),65.1 °C,-12 kcal/mol
GGTCTGACGAAAGTCACC (((..(((....)))))),27.8 °C,-10.4 kcal/mol
GGTGTAGGAAACTATGCC ((..(((....)))..)),35.7 °C,-32.3 kcal/mol
GCCCCAGGAAACTGGAGC ((.((((....)))).)),46.7 °C,-25.3 kcal/mol
GTGTCTGGAAACAGACAC (((((((....))))))),66.5 °C,-39.9 kcal/mol
GAAATCGGAAACGATCTC ((.((((....)))).)),29.3 °C,-17.4 kcal/mol
GACCACGAAAGTGAAGTC ((((((....)))..))),40.2 °C,-21.7 kcal/mol
GATAAACGAAAGTTGATC (((.(((....))).))),39.4 °C,-23.4 kcal/mol

# — the array DNA melting data of Ke et al. (doi:10.1101/2024.01.08.574731)
